16 compounds from ChEMBL document CHEMBL1145160, “Neoclerodane diterpenes as a novel scaffold for mu opioid receptor ligands” (J Med Chem, 2005) can be followed below.

Experiment [1] concerns Mus musculus. In words: In vivo opioid receptor activity in mouse tail flick assay. The class given is functional. In general terms: Thermal pain tests record how soon the animal reacts.
In experiment [2] the test system is Mus musculus. In words: In vivo antinociceptive activity against opioid receptor in mouse hot plate […] assay; No inhibition (inactive at 30 uM). The class given is functional, organism-based. In general terms: In writhing tests, fewer writhes than in controls are read as antinociception.
Experiment [3] deals with Mus musculus. Nature of the experiment: In vivo antinociceptive activity against opioid receptor in mouse p-phenylquinone writhing test; No inhibition (inactive at 1 uM). The class given is functional, organism-based.
Experiment [4] deals with Mus musculus. In words: In vivo opioid receptor activity in mouse p-phenylquinone writhing assay. The class given is functional.
In experiment [5] the target is T1, Kappa-type opioid receptor (Homo sapiens, UniProt P41145). In words: Stimulatory effect on [35S]GTP gammaS binding to Opioid receptor kappa1 expressed in CHO cells compared to 500 nM U50,488. In kind it is functional, cell-based. Summed up: (§1)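 Membranes from CHO cells stably transfected with DNA for the human μ, δ or κ opioid receptor; agonist-stimulated [35S]GTPγS binding measured; potency given as EC50 ± SD, efficacy as Emax.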
T1 sequence (P41145 whole entry): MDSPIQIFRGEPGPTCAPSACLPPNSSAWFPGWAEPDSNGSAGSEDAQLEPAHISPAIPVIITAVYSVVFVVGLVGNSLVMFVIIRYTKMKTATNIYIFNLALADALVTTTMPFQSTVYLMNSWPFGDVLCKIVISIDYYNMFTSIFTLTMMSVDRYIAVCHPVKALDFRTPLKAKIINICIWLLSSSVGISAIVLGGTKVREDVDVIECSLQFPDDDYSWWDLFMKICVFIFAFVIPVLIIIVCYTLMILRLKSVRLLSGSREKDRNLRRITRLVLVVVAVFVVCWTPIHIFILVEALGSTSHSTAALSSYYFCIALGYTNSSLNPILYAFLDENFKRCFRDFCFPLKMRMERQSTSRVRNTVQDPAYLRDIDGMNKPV
(In general: GTPγS resists hydrolysis and so accumulates on activated G proteins.)

Experiment [6] concerns the target T2, Delta-type opioid receptor (Homo sapiens, UniProt P41143). In words: Inhibition of [125I]- IOXY binding to human Opioid receptor delta1.
The target in experiment [7] is T1, Kappa-type opioid receptor. In words: Stimulation of [35S]GTP-gamma-S, binding to Opioid receptor kappa1 expressed in CHO cells. The class given is functional, cell-based. In outline:
as §1

Experiment [8] addresses Opioid receptors; delta & kappa (Homo sapiens) (UniProt P41145+P41143). Nature of the experiment: Relative affinity for human opioid receptor delta1 and kappa1. In kind it is protein assay.
For experiment [9], the target named is T3, Mu-type opioid receptor (Homo sapiens, UniProt P35372). Nature of the experiment: Stimulatory effect on [35S]-GTP gammaS binding to Opioid receptor mu1 expressed in CHO cells compared to 10 uM DAMGO; ND = Not determined. The class given is cell-based. Summed up:
as §1

Experiment [10] deals with Opioid receptors; mu & kappa (Homo sapiens) (UniProt P41145+P35372). In words: Relative affinity for human opioid receptor mu1 and kappa1. The class given is protein assay.
Chain of Opioid receptors; mu & kappa (Homo sapiens) (P35372 whole entry, looked up): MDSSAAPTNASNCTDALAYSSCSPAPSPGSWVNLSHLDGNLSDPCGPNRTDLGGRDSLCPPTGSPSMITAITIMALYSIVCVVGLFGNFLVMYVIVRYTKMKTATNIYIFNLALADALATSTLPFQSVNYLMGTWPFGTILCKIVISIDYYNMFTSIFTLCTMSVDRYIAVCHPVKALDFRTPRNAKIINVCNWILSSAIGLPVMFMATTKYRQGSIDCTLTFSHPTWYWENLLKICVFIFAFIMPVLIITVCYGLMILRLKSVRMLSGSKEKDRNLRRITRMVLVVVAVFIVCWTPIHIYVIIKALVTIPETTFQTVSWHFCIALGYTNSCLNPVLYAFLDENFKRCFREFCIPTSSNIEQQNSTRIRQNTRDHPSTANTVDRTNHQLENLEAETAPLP
Chain of Opioid receptors; mu & kappa (Homo sapiens) (P41145 whole entry, looked up): as the sequence (P41145 whole entry) above
Experiment [11] addresses T3, Mu-type opioid receptor. Nature of the experiment: Stimulation of [35S]GTP-gamma-S, binding to Opioid receptor mu1 expressed in CHO cells; ND = Not determined. In kind it is functional, cell-based. Summed up:
as §1

Experiment [12] deals with T3, Mu-type opioid receptor. Nature of the experiment: Inhibition of [125I]- IOXY binding to human Opioid receptor mu1.
Experiment [13] relates to Mus musculus. Nature of the experiment: In vivo opioid receptor activity in mouse hot plate assay.
Experiment [14] concerns the target T2, Delta-type opioid receptor. In words: Stimulation of [35S]-GTP gammaS binding to Opioid receptor delta 1 expressed in CHO cells; ND = Not determined. In kind it is functional, cell-based. In outline: as §1
The target in experiment [15] is T3, Mu-type opioid receptor. In words: Stimulatory effect on [35S]-GTP gammaS binding to Opioid receptor mu1 expressed in CHO cells compared to 10 uM DAMGO. The class given is cell-based. In outline:
as §1

Experiment [16] concerns the target T1, Kappa-type opioid receptor. In words: Inhibition of [125I]- IOXY binding to human Opioid receptor kappa1.
The target in experiment [17] is T3, Mu-type opioid receptor. Nature of the experiment: Stimulation of [35S]GTP-gamma-S, binding to Opioid receptor mu1 expressed in CHO cells. In kind it is functional, cell-based. In outline:
as §1

pEC50, pKi: −log10 of the molar value. Activity calls are given as the source filed them. The rule behind the calls is not given here.

T3 sequence (P35372 whole entry): as the sequence (P35372 whole entry, looked up) above
T2 sequence (P41143 whole entry): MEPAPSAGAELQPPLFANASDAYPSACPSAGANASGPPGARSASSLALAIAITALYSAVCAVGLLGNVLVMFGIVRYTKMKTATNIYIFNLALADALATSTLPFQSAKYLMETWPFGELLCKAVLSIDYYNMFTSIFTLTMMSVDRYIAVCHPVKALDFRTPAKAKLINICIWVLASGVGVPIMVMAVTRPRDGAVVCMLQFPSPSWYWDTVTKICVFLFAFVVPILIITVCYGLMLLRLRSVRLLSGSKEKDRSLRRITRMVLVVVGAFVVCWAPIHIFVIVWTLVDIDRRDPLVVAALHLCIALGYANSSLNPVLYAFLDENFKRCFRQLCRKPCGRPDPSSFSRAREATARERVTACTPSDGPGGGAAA
Chain of Opioid receptors; delta & kappa (Homo sapiens) (P41143 whole entry, looked up): as the sequence (P41143 whole entry) above
Chain of Opioid receptors; delta & kappa (Homo sapiens) (P41145 whole entry, looked up): as the sequence (P41145 whole entry) above

With `COC(=O)[C@@H]1C[C@H](OC(C)=O)C(=O)[C@H]2[C@@]1(C)CC[C@H]1C(=O)O[C@H](c3ccoc3)C[C@]21C` [SALVINORIN A], the median effective dose (ED50) amounted to 1.98 mg/kg in the experiment on Mus musculus [1] and 0.59 mg/kg in the experiment with Mus musculus [4]. The inhibition entry in the experiment on Mus musculus [2] and in the experiment with Mus musculus [3] was “inactive” in each case.
Take `COC(=O)[C@@H]1C[C@H](OC(=O)c2cccnc2)C(=O)[C@H]2[C@@]1(C)CC[C@H]1C(=O)O[C@H](c3ccoc3)C[C@]21C`: the Emax came out at 76% in experiment [5] and 110% at Mu-type opioid receptor [9]. In addition, the negative-log Ki (pKi) in experiment [6] is 5.32. Further, the results for the pEC50 (in experiment [7]; at Mu-type opioid receptor [11]) were 5.24 and 5.68, respectively. Besides, the values for the Selectivity in [8] and in experiment [10] were 3 and 0.04, respectively.
As for `COC(=O)C(=O)O[C@H]1C[C@@H](C(=O)OC)[C@]2(C)CC[C@H]3C(=O)O[C@H](c4ccoc4)C[C@]3(C)[C@H]2C1=O`, the pKi (at Mu-type opioid receptor [12]; in experiment [6]) was below 5.00 in each case. In addition, the Selectivity in experiment [8] and in experiment [10] was above 30 each time.
`CCC(=O)O[C@H]1C[C@@H](C(=O)OC)[C@]2(C)CC[C@H]3C(=O)O[C@H](c4ccoc4)C[C@]3(C)[C@H]2C1=O`: the results for the pKi (at Mu-type opioid receptor [12]; in experiment [6]) were below 6.00 and 5.17, respectively. The same compound gave an Emax in experiment [5] of 110%. In [7], this compound gave a pEC50 of 6.85. Moreover, the Selectivity in experiment [8] is 2730.
`COC(=O)[C@@H]1C[C@H](O[Si](C)(C)C)C(=O)[C@H]2[C@@]1(C)CC[C@H]1C(=O)O[C@H](c3ccoc3)C[C@]21C`: the pKi (at Mu-type opioid receptor [12]; in [6]) was below 5.00 each time. Moreover, the Selectivity in [8] and in [10] was above 7 in each case.
For the compound `COC(=O)[C@@H]1C[C@H](OC(C)=O)[C@H](OC(C)=O)[C@H]2[C@@]1(C)CC[C@H]1C(=O)O[C@H](c3ccoc3)C[C@]21C`, the pKi (at Mu-type opioid receptor [12]; in experiment [6]) was below 5.00 in each case. Besides, the Selectivity in experiment [8] and in experiment [10] was above 15 throughout.
`C=CCNC(=O)O[C@H]1C[C@@H](C(=O)OC)[C@]2(C)CC[C@H]3C(=O)O[C@H](c4ccoc4)C[C@]3(C)[C@H]2C1=O`: the pKi is 6.19 at Mu-type opioid receptor [12] and 5.19 in experiment [6]. The Selectivity in experiment [8] amounted to 55; in [10], 5.
Take `CN1CC[C@]23c4c5ccc(O)c4O[C@H]2[C@@H](O)C=C[C@H]3[C@H]1C5` [MORPHINE]: the 50% effect level with Mus musculus [13] (ED50) was put at a dose of 0.8 mg/kg.
For the compound `COC(=O)[C@@H]1C[C@H](OC(=O)Nc2ccccc2)C(=O)[C@H]2[C@@]1(C)CC[C@H]1C(=O)O[C@H](c3ccoc3)C[C@]21C`, the Emax amounted to 100% in experiment [5] and 92% on Mu-type opioid receptor [15]. In addition, the pEC50 in [7] is 6.32; in experiment [14] it was 5.60; on Mu-type opioid receptor [11] it was 6.23. Besides, the Selectivity in experiment [8] was 2; in experiment [10] it was 0.2.
Regarding `COC(=O)[C@@H]1C[C@H](O)[C@H](O)[C@@H]2[C@@]3(C)C[C@@H](c4ccoc4)OC(=O)[C@H]3CC[C@]21C`, the pKi (at Mu-type opioid receptor [12]; in experiment [6]; in experiment [16]) was below 5.00 in each case.
Regarding `COC(=O)[C@@H]1C[C@H](OC(=O)c2ccccc2)C(=O)[C@H]2[C@@]1(C)CC[C@H]1C(=O)O[C@H](c3ccoc3)C[C@]21C` [HERKINORIN], the maximal response (Emax) in [5] came out at 140%; at Mu-type opioid receptor [15] it was 130%. This compound gave a pKi in experiment [6] of 5.93. The pEC50 in experiment [7] is 5.88; on Mu-type opioid receptor [17], 6.30. Further, the Selectivity turned out to be 12 in experiment [8] and 0.13 in experiment [10].
As for `COC(=O)[C@@H]1C[C@H](OC(=O)C(C)C)C(=O)[C@H]2[C@@]1(C)CC[C@H]1C(=O)O[C@H](c3ccoc3)C[C@]21C`, the pKi on Mu-type opioid receptor [12] is 5.53; in experiment [6], below 5.00. The Emax in experiment [5] is 105%. The compound also had a pEC50 in experiment [7] of 6.44. The compound further yielded a Selectivity in experiment [10] of 196.
Turning to `COC(=O)[C@@H]1C[C@H](OC(=N)C(Cl)(Cl)Cl)C(=O)[C@H]2[C@@]1(C)CC[C@H]1C(=O)O[C@H](c3ccoc3)C[C@]21C`, the pKi at Mu-type opioid receptor [12] is below 5.00. The Selectivity in [8] was 95; in experiment [10] it was above 150.
For `COC(=O)[C@@H]1C[C@H](OS(C)(=O)=O)C(=O)[C@H]2[C@@]1(C)CC[C@H]1C(=O)O[C@H](c3ccoc3)C[C@]21C`, in experiment [5], the Emax turned out to be 112%. For the same compound, the pKi in experiment [6] is below 5.00. In experiment [7], the pEC50 is 7.52.
For the compound `C=C(C)C(=O)O[C@H]1C[C@@H](C(=O)OC)[C@]2(C)CC[C@H]3C(=O)O[C@H](c4ccoc4)C[C@]3(C)[C@H]2C1=O`, the pKi was 6.59 on Mu-type opioid receptor [12] and 5.05 in [6]. The Selectivity in [8] was determined as 210; in experiment [10] it was 7.
As for `COC(=O)[C@@H]1C[C@H](O)[C@H](O)[C@H]2[C@@]1(C)CC[C@H]1C(=O)O[C@H](c3ccoc3)C[C@]21C`, the pKi is 5.24 on Mu-type opioid receptor [12], below 5.00 in experiment [6] and 5.50 in experiment [16]. The Selectivity in experiment [8] was above 3; in [10], 2.

In general, ED50 refers to the midpoint of the dose-response relation. A high value points to a need for a large dose. Broadly, the Emax is the maximal effect, on the per cent scale that the assay sets. The pKi is the negative decadic logarithm of the Ki, by convention in mol/L. A word on the pEC50: it is −log10 of the EC50, conventionally taken in molar units. Read a low pEC50 as a high EC50.
